Test results published in article PMC3889630 (European Journal of Clinical Pharmacology, 2013).
Entries after “also recorded” stand apart in the source; their conditions may differ. Where two headings read alike, the source gives them in different places.

Legend:
[1] = treatment-naïve subjects, SPRING-1; cited from earlier work
[2] = Safety and tolerability after single 50 mg DTG dose; type: in vivo, human; details: both groups
In short: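 Open-label single-dose study in HIV-seronegative adults aged 18–70 y: 8 with severe renal impairment (24-h urine CLcr <30 mL/min) and 8 healthy (CLcr >90 mL/min), matched for gender, age (±5 y) and BMI (±25 %). Each took one 50 mg tablet in the morning, fasted, and stayed housed until the last PK sample. Clinical and laboratory safety checks throughout, plus follow-up 7–10 days post-dose.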

[3] = cited from earlier work
[4] = cited from earlier work; remark: listed apart in the source
[5] = co-administration with darunavir/ritonavir, Phase 1 study; cited from earlier work
[6] = type: in vitro ADME, human
[7] = type: in vivo, human
In short: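 Severe renal impairment group (CLcr <30 mL/min) and matched healthy group (>90 mL/min), n=8 each, took one fasted morning 50 mg tablet. Total DTG and DTG-glucuronide measured by validated LC-MS/MS after acetonitrile extraction. Non-compartmental parameters log-transformed and compared by ANCOVA (gender fixed; age, BMI covariates) as geometric LS mean ratio impaired/healthy with 90 % CI.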

HIV = details: stated in discussion, no reference given; cited from earlier work

| Compound | reduction in DTG exposure between the 50 mg and 10 mg once-daily doses [1] [%] | deaths or serious adverse events [2] | intensity of adverse events [2] | tolerability [2] | bound to plasma proteins [3] | share of DTG among drug-related components circulating in plasma [4] [%] | renal elimination of unchanged drug ([4]; human) | reduction of DTG trough concentration by DRV/r [5] [%] | GLS mean unbound plasma DTG concentration lower in renal impaired subjects ([6]; 3-hour time point) [%] | GLS mean unbound plasma DTG concentration lower in renal impaired subjects ([6]; 24-hour time point) [%] | effect of renal impairment on DTG fraction unbound in plasma ([6]; severe renal impairment vs healthy) | mean elimination half-life shorter in renal impairment compared to controls ([7]; 50 mg single oral dose) [%] | correlation between creatinine clearance and DTG PK parameters ([7]; Pearson, p > 0.1) | Cmax ([7]; human, plasma, oral, 50 mg, Cmax, range of values, DTG, healthy subjects) [ng/mL] | antiviral activity (HIV) | t1/2 ratio of DTG-Gluc to DTG ([7]; both groups of subjects) | glucuronide exposure relative to parent DTG based on molar ratios ([7]; renally-impaired population) [%] |
| --- | --- | --- | --- | --- | --- | --- | --- | --- | --- | --- | --- | --- | --- | --- | --- | --- | --- |
| C[C@@H]1CCO[C@H]2Cn3cc(C(=O)NCc4ccc(F)cc4F)c(=O)c(O)c3C(=O)N12 [DTG, Dolutegravir] | 75 | No deaths or serious adverse events | mild (Grade 1) | well tolerated | greater than 99% | > 97 | < 1 % of the dose | 38 | 14 | 49 | did not affect; also recorded: similar | 18 | No significant correlation | 820 to 3200 | – | – | – |
| C[C@@H]1CCO[C@H]2Cn3cc(C(=O)NCc4ccc(F)cc4F)c(=O)c(O[C@@H]4O[C@H](C(=O)O)[C@@H](O)[C@H](O)[C@H]4O)c3C(=O)N12 [DTG-Gluc, DTG-glucuronide] | – | – | – | – | – | – | – | – | – | – | – | – | – | – | no antiviral activity | ~1 | < 10 |
